{
  "source": "ChEMBL document CHEMBL1221309",
  "about": "“Synthesis of novel tetrahydroisoquinoline bronchodilators” (Bioorg Med Chem Lett, 2010)",
  "key": {"Homo sapiens [1]": {"organism": "Homo sapiens", "assay": "Bronchorelaxant activity in human small airways assessed as remaining contraction at 10 uM relative to LTD4", "type": "functional", "method_in_brief": "(§1)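 Isolated human small airways (inner diameter <2.0 mm) were mounted in a previously described apparatus and contracted with LTD4. The test item was added, usually at 10 μM and also at 1 μM. %RC is the contraction remaining with the test item, expressed against the maximum LTD4-evoked contraction without it.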"}, "Homo sapiens [2]": {"organism": "Homo sapiens", "assay": "Bronchorelaxant activity in human small airways assessed as remaining contraction at 1 uM relative to LTD4", "type": "functional", "method_in_brief": "as §1"}, "Homo sapiens [3]": {"organism": "Homo sapiens", "assay": "Bronchorelaxant activity in human small airways assessed as remaining contraction", "type": "functional", "method_in_brief": "as §1"}, "Homo sapiens [4]": {"organism": "Homo sapiens", "assay": "Bronchorelaxant activity in human small airways assessed as remaining contraction at 10 uM relative to acetylcholine", "type": "functional", "method_in_brief": "(§2)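 Isolated human small airways (inner diameter <2.0 mm) were contracted with acetylcholine, with histamine, or with a cocktail of LTD4, acetylcholine and histamine. Test item at 10 μM; relaxation of each induced contraction was recorded.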"}, "[5]": {"assay": "Lipophilicity log D of the compound at pH 7.4", "type": "physicochemical", "settings": "buffer"}, "Homo sapiens [6]": {"organism": "Homo sapiens", "assay": "Bronchorelaxant activity in human small airways assessed as remaining contraction at 10 uM relative to histamine", "type": "functional", "method_in_brief": "as §2"}, "[7]": {"assay": "Aqueous solubility of the compound", "type": "physicochemical"}, "Homo sapiens [8]": {"organism": "Homo sapiens", "assay": "Bronchorelaxant activity in human small airways assessed as remaining contraction at 10 uM relative to acetylcholine and histamine combination", "type": "functional", "method_in_brief": "as §2"}},
  "data": [
    {"smiles": "O=C(/C=C/c1ccc(O)cc1)N1CCc2c(Cl)c(O)c(O)c(Cl)c2C1", "values": [
      {"measurement": "Activity", "setting": "Homo sapiens [1]", "value": 32, "unit": "%"}
    ]},
    {"smiles": "Cc1nc(C(F)(F)F)ncc1/C=C/C(=O)N1CCc2c(Cl)c(O)c(O)c(Cl)c2C1", "values": [
      {"measurement": "Activity", "setting": "Homo sapiens [1]", "value": 18, "unit": "%"},
      {"measurement": "Activity", "setting": "Homo sapiens [2]", "value": 88, "unit": "%"}
    ]},
    {"smiles": "O=C(CCCc1ncc(C(F)(F)F)cc1C1CCCCC1)N1CCc2c(Cl)c(O)c(O)c(Cl)c2C1", "values": [
      {"measurement": "Activity", "setting": "Homo sapiens [1]", "value": 77, "unit": "%"}
    ]},
    {"smiles": "O=C(CCc1ccc(C(F)(F)F)nc1)N1CCc2c(Cl)c(O)c(O)c(Cl)c2C1", "values": [
      {"measurement": "Activity", "setting": "Homo sapiens [1]", "value": 29, "unit": "%"}
    ]},
    {"smiles": "O=C(CCCc1ccc(C(F)(F)F)nc1)N1CCc2c(Cl)c(O)c(O)c(Cl)c2C1", "values": [
      {"measurement": "Activity", "setting": "Homo sapiens [1]", "value": 26, "unit": "%"},
      {"measurement": "Activity", "setting": "Homo sapiens [2]", "value": 93, "unit": "%"}
    ]},
    {"smiles": "Cc1cc(C(F)(F)F)cnc1CCCC(=O)N1CCc2c(Cl)c(O)c(O)c(Cl)c2C1", "values": [
      {"measurement": "Activity", "setting": "Homo sapiens [1]", "value": 7, "unit": "%"},
      {"measurement": "Activity", "setting": "Homo sapiens [2]", "value": 67, "unit": "%"}
    ]},
    {"smiles": "C/C(=C\\C(=O)N1CCc2c(Cl)c(O)c(O)c(Cl)c2C1)c1ccc(C(F)(F)F)nc1", "values": [
      {"measurement": "ED50", "setting": "Homo sapiens [3]", "value": 2270, "unit": "nM"},
      {"measurement": "Activity", "setting": "Homo sapiens [1]", "value": 7, "unit": "%"},
      {"measurement": "Activity", "setting": "Homo sapiens [4]", "value": 93, "unit": "%"},
      {"measurement": "logD", "setting": "[5]", "value": 3.5},
      {"measurement": "Activity", "setting": "Homo sapiens [6]", "value": 97, "unit": "%"},
      {"measurement": "solubility", "setting": "[7]", "value": 18, "unit": "µM"},
      {"measurement": "Activity", "setting": "Homo sapiens [8]", "value": 82, "unit": "%"},
      {"measurement": "Activity", "setting": "Homo sapiens [2]", "value": 74, "unit": "%"}
    ]},
    {"smiles": "O=C(CCCc1ccc(F)cn1)N1CCc2c(Cl)c(O)c(O)c(Cl)c2C1", "values": [
      {"measurement": "Activity", "setting": "Homo sapiens [1]", "value": 25, "unit": "%"},
      {"measurement": "Activity", "setting": "Homo sapiens [2]", "value": 89, "unit": "%"}
    ]},
    {"smiles": "O=C(CCCc1ncc(C(F)(F)F)cc1-c1ccccc1)N1CCc2c(Cl)c(O)c(O)c(Cl)c2C1", "values": [
      {"measurement": "Activity", "setting": "Homo sapiens [1]", "value": 38, "unit": "%"},
      {"measurement": "Activity", "setting": "Homo sapiens [2]", "value": 90, "unit": "%"}
    ]},
    {"smiles": "Cc1nc(C(F)(F)F)ccc1/C=C/C(=O)N1CCc2c(Cl)c(O)c(O)c(Cl)c2C1", "values": [
      {"measurement": "Activity", "setting": "Homo sapiens [1]", "value": 9, "unit": "%"},
      {"measurement": "Activity", "setting": "Homo sapiens [2]", "value": 71, "unit": "%"}
    ]},
    {"smiles": "O=C(CCc1ccc(C(F)(F)F)nc1)N1CCc2c(F)c(O)c(O)c(F)c2C1", "values": [
      {"measurement": "Activity", "setting": "Homo sapiens [1]", "value": 85, "unit": "%"}
    ]},
    {"smiles": "O=C(/C=C/c1ccccc1)N1CCc2c(Cl)c(O)c(O)c(Cl)c2C1", "values": [
      {"measurement": "Activity", "setting": "Homo sapiens [1]", "value": 41, "unit": "%"},
      {"measurement": "Activity", "setting": "Homo sapiens [2]", "value": 83, "unit": "%"}
    ]},
    {"smiles": "O=C(CCCc1ccc([N+](=O)[O-])cn1)N1CCc2c(Cl)c(O)c(O)c(Cl)c2C1", "values": [
      {"measurement": "Activity", "setting": "Homo sapiens [1]", "value": 33, "unit": "%"},
      {"measurement": "Activity", "setting": "Homo sapiens [2]", "value": 74, "unit": "%"}
    ]},
    {"smiles": "CS(=O)(=O)c1ccc(CCCC(=O)N2CCc3c(Cl)c(O)c(O)c(Cl)c3C2)nc1", "values": [
      {"measurement": "Activity", "setting": "Homo sapiens [1]", "value": 72, "unit": "%"},
      {"measurement": "Activity", "setting": "Homo sapiens [2]", "value": 99, "unit": "%"}
    ]},
    {"smiles": "O=C(/C=C/c1ccc(C(F)(F)F)nc1)N1CCc2c(Cl)c(O)c(O)c(Cl)c2C1", "values": [
      {"measurement": "Activity", "setting": "Homo sapiens [1]", "value": 6, "unit": "%"},
      {"measurement": "Activity", "setting": "Homo sapiens [2]", "value": 87, "unit": "%"}
    ]},
    {"smiles": "O=C(CCCc1ncc(C(F)(F)F)cc1Cl)N1CCc2c(Cl)c(O)c(O)c(Cl)c2C1", "values": [
      {"measurement": "Activity", "setting": "Homo sapiens [1]", "value": 5, "unit": "%"},
      {"measurement": "Activity", "setting": "Homo sapiens [2]", "value": 61, "unit": "%"}
    ]},
    {"smiles": "O=C(CCCc1ccc(Cl)cn1)N1CCc2c(Cl)c(O)c(O)c(Cl)c2C1", "values": [
      {"measurement": "Activity", "setting": "Homo sapiens [1]", "value": 15, "unit": "%"},
      {"measurement": "Activity", "setting": "Homo sapiens [2]", "value": 85, "unit": "%"}
    ]},
    {"smiles": "O=C(/C=C/c1ccc(F)cn1)N1CCc2c(Cl)c(O)c(O)c(Cl)c2C1", "values": [
      {"measurement": "Activity", "setting": "Homo sapiens [1]", "value": 24, "unit": "%"}
    ]},
    {"smiles": "COc1ccc(CCCC(=O)N2CCc3c(Cl)c(O)c(O)c(Cl)c3C2)nc1", "values": [
      {"measurement": "Activity", "setting": "Homo sapiens [1]", "value": 31, "unit": "%"},
      {"measurement": "Activity", "setting": "Homo sapiens [2]", "value": 96, "unit": "%"}
    ]},
    {"smiles": "O=C(CCCc1ccc(Cl)cc1)N1CCc2c(Cl)c(O)c(O)c(Cl)c2C1", "values": [
      {"measurement": "Activity", "setting": "Homo sapiens [1]", "value": 16, "unit": "%"},
      {"measurement": "Activity", "setting": "Homo sapiens [2]", "value": 80, "unit": "%"}
    ]},
    {"smiles": "O=C(CCCc1ccc(C(F)(F)F)cn1)N1CCc2c(Cl)c(O)c(O)c(Cl)c2C1", "values": [
      {"measurement": "Activity", "setting": "Homo sapiens [1]", "value": 19, "unit": "%"},
      {"measurement": "Activity", "setting": "Homo sapiens [2]", "value": 72, "unit": "%"}
    ]},
    {"smiles": "O=C(/C=C/c1ccc(C(F)(F)F)nc1)N1CCc2c(c3c(c4c2CCO4)OCC3)C1", "values": [
      {"measurement": "Activity", "setting": "Homo sapiens [1]", "value": 91, "unit": "%"}
    ]},
    {"smiles": "O=C(/C=C/c1cccnc1)N1CCc2c(Cl)c(O)c(O)c(Cl)c2C1", "values": [
      {"measurement": "Activity", "setting": "Homo sapiens [1]", "value": 44, "unit": "%"},
      {"measurement": "Activity", "setting": "Homo sapiens [2]", "value": 100, "unit": "%"}
    ]},
    {"smiles": "N#Cc1ccc(CCCC(=O)N2CCc3c(Cl)c(O)c(O)c(Cl)c3C2)nc1", "values": [
      {"measurement": "Activity", "setting": "Homo sapiens [1]", "value": 34, "unit": "%"},
      {"measurement": "Activity", "setting": "Homo sapiens [2]", "value": 86, "unit": "%"}
    ]},
    {"smiles": "Cc1c(O)c(O)c(C)c2c1CCN(C(=O)/C=C/c1ccc(C(F)(F)F)nc1)C2", "values": [
      {"measurement": "Activity", "setting": "Homo sapiens [1]", "value": 75, "unit": "%"}
    ]}
  ]
}
